Measurements as given in paper PMC3215888 (Cancer Chemotherapy and Pharmacology, 2011).
Where two headings read alike, the source gives them in different places.

Columns and labels:
[1] = test system: SK-N-MC Ewing sarcoma cell line; assay: DIMSCAN in vitro testing, 96 h; format: cell-based; conditions: for IC50: Homo sapiens, 96 h
Summary of the method: (§1)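 Neuroblastoma and Ewing sarcoma lines, STR-verified and maintained as in the originators' reports. Exposed for 96 h to test compound (DMSO stock diluted in medium) at 1 nM–10 μM. Viable cells quantified by fluorescein diacetate fluorescence with DIMSCAN digital image microscopy. Absolute IC50 = concentration giving 50% growth inhibition vs controls. Relative IC50 = concentration giving 50% of the maximum inhibitory effect.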

[2] = test system: CHLA-140 neuroblastoma cell line; assay: DIMSCAN in vitro testing, 96 h; format: cell-based; conditions: for IC50: Neuroblastoma cell, 96 h
Summary of the method: as §1

[3] = test system: NB-EBc1 neuroblastoma cell line; assay: DIMSCAN in vitro testing, 96 h; format: cell-based; conditions: for IC50: Neuroblastoma cell, 96 h
Summary of the method: as §1

[4] = test system: Ewing sarcoma cell lines; assay: DIMSCAN in vitro testing, 96 h, Ewing panel; format: cell-based
Summary of the method: as §1

[5] = test system: NB-1771 Neuroblastoma xenograft; format: in vivo, mice
Summary of the method: (§2)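 Female CB17 scid mice bearing subcutaneous tumors, 10 per group. Dosed by oral gavage twice daily, 5 days weekly for 6 weeks, at 20.8, 10.4, 5.2 or 2.6 mg/kg, in 10% 2-hydroxypropyl-β-cyclodextrin/1% sodium bicarbonate. Event = quadrupled tumor volume; EFS by Kaplan–Meier, exact log-rank test. Per-mouse scores PD/SD/PR (≥50% regression)/CR (<0.10 cm3)/MCR; group median reported. PR, CR and MCR count as objective responses.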

[6] = test system: OS-1 Osteosarcoma xenograft; format: in vivo, mice
Summary of the method: as §2

[7] = Plasma pharmacokinetics after a single oral dose, LC/MS/MS; format: in vivo, non-tumored scid mice; conditions: scid, mouse
[8] = test system: NB-1771 tumor xenograft; assay: Pharmacodynamics: mitotic index; format: in vivo, mice; conditions: single 20.8 mg/kg
Summary of the method: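 Single oral 20.8 mg/kg dose to mice bearing NB-1771 tumors. Tumors taken at 0, 2, 6, 8, 12 and 24 h (3 mice per time), formalin-fixed, paraffin-embedded. 5 μm sections immunofluorescently stained for MPM2 (1:100) and phospho-Ser10 histone H3 (1:25), 60 min at room temperature, DAPI counterstain. Five 40× images per slide; mitotic index = % cells positive for either marker; mean ± SD.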

[9] = Toxicity; format: in vivo, mice; conditions: solid tumor study at the MTD
Summary of the method: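 Deaths counted in control and treated arms of the xenograft efficacy studies (10 mice per solid tumor group, 8 per ALL group). A group would be excluded from analysis if mortality exceeded 25%.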

[10] = patients, 50 mg BID for 7 days; cited from earlier work

## COc1cc(Nc2ncc3c(n2)-c2ccc(Cl)cc2C(c2c(F)cccc2OC)=NC3)ccc1C(=O)O [MLN8237]
[1]; read-out: Absolute IC50
  IC50: 72 nM
[1]; read-out: Relative IC50
  IC50: 66 nM
[1]; minimum T/C
  Ymin: 2.8%
[2]; CHLA-140, minimum T/C
  Ymin: 29.4%
[2]; read-out: Absolute IC50
  IC50: 26 nM
[2]; read-out: Relative IC50
  IC50: 14 nM
[3]; NB-EBc1, minimum T/C
  Ymin: 3.6%
[3]; read-out: Absolute IC50
  IC50: 50 nM
[3]; read-out: Relative IC50
  IC50: 49 nM
[4]; median of Ewing panel
  median Ymin, Ewing cell lines: 11.4%
[4]; read-out: relative IC50 values, Ewing sarcoma cell lines
  IC50: 58 nM
[5]; 2.6 mg/kg
  EFS T/C: 1.9
  EFS activity: Low
  Estimate of median time to event: 38.2 days
  Median group response: PD2 (if the TGD value >1.5, the mouse was considered PD2)
  Response activity: Int
  Tumor volume T/C: 0.38
  Median RTV/hCD45 at end of study: >4
[5]; 5.2 mg/kg
  EFS T/C: >2.1
  EFS activity: Int
  Median group response: PD2 (if the TGD value >1.5, the mouse was considered PD2)
  Response activity: Int
  Tumor volume T/C: 0.38
  Median RTV/hCD45 at end of study: 2.2
[5]; 10.4 mg/kg
  EFS T/C: >2.1
  EFS activity: High
  Median group response: MCR
  Response activity: High
  Tumor volume T/C: 0.08
  Median RTV/hCD45 at end of study: 0.0
[5]; 20.8 mg/kg
  EFS T/C: >2.1
  EFS activity: High
  Median group response: MCR
  Response activity: High
  Tumor volume T/C: 0.02
  Median RTV/hCD45 at end of study: 0.0
[6]; 2.6 mg/kg
  EFS T/C: >1.5
  Median group response: PD2 (if the TGD value >1.5, the mouse was considered PD2)
  Response activity: Int
  Tumor volume T/C: 0.75
  Median RTV/hCD45 at end of study: 3.5
[6]; 5.2 mg/kg
  EFS T/C: >1.5
  Median group response: PD2 (if the TGD value >1.5, the mouse was considered PD2)
  Response activity: Int
  Tumor volume T/C: 0.70
  Median RTV/hCD45 at end of study: 3.4
[6]; 10.4 mg/kg
  EFS T/C: >1.5
  Median group response: PD2 (if the TGD value >1.5, the mouse was considered PD2)
  Response activity: Int
  Tumor volume T/C: 0.56
  Median RTV/hCD45 at end of study: 2.0
[6]; 20.8 mg/kg
  EFS T/C: >1.5
  Response activity: Int
  Tumor volume T/C: 0.45
  Median RTV/hCD45 at end of study: 0.8
[7]; oral, 10 mg/kg
  concentration at 12 h: 1200 nM
[7]; oral, 10.4 mg/kg
  concentration at 12 h: 1200 nM
[7]; po, 10 mg/kg
  AUC(0-t): 39 µM·h
[7]; po, 10 mg/kg, C max, single oral 10 mg/kg, mice
  Cmax: 15800 nM
[7]; po, 10.4 mg/kg
  AUC(0-t): 60.3 µM·h
  Cmax: 24800 nM
  Tmax: 30 min
[7]; po, 20.8 mg/kg
  AUC(0-t): 78.4 µM·h
  Tmax: 30 min
  concentration at 12 h: 1800 nM
[8]
  time of return of mitotic indices to baseline levels: 24 h
[8]; 20.8 mg/kg
  time of peak of mitotic indices / pharmacodynamic activity: 12 h
[8]; 6 h
  increase of mitotic indices (MPM2, pHistH3) within 6 h: approximately twofold
[8]; 12 h
  increase of mitotic indices (MPM2, pHistH3) at peak: three to fivefold
[9]
  mice that died in the MLN8237 treatment arms: 5 of 90
  mice that died in the MLN8237 treatment arms, percent: 5.6%
[10]
  average trough concentrations: exceeded 1 μM
